Usually MIC50 stands for the lowest concentration that inhibits either 50% of growth or 50% of the strains tested, depending on the study. Low values mean greater potency, high ones weaker potency. As a reminder, the MIC90 is an inhibitory concentration at the 90% level, which refers to growth in some studies and to a panel of isolates in others. The MIC is the lowest concentration found to suppress growth. A high value points to a need for much substance.

We go through 3 compounds from ChEMBL document CHEMBL1649552 (2009).

Format in all cases: functional
For experiment [1], the system named is Streptococcus pneumoniae. As to the kind of experiment: Antibacterial activity against Streptococcus pneumoniae by CLSI M100-S17 method.
Experiment [2] concerns Streptococcus pneumoniae. As to the kind of experiment: Antibacterial activity against Streptococcus pneumoniae assessed as susceptible isolates by CLSI M100-S17 method. The procedure, abridged: (§1)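 CLSI broth microdilution on clinical isolates, using frozen in-house-prepared panels of test and comparator agents. MICs were read after 20 to 24 h incubation at 35°C in ambient air. Susceptible/intermediate categories were assigned by CLSI M100-S17 guidelines.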

The test system of experiment [3] is Streptococcus pneumoniae. As to the kind of experiment: Antibacterial activity against Streptococcus pneumoniae assessed as intermediate isolates by CLSI M100-S17 method. Put shortly: as §1
The subject of experiment [4] is Streptococcus pneumoniae. As to the kind of experiment: Antibacterial activity against Streptococcus pneumoniae assessed as resistant isolates by CLSI M100-S17 method. The procedure, abridged: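 Clinical isolates were tested by CLSI broth microdilution in frozen, in-house-prepared 96-well panels of the test agent and comparator agents. MICs were read and classed as susceptible, intermediate or resistant using CLSI M100-S17 breakpoints. The value is the share of isolates in each category.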

Experiment [5] concerns Streptococcus pyogenes. As to the kind of experiment: Antibacterial activity against Streptococcus pyogenes by CLSI M100-S17 method.
Experiment [6] concerns Streptococcus pyogenes. As to the kind of experiment: Antibacterial activity against Streptococcus pyogenes assessed as susceptible isolates by CLSI M100-S17 method. The procedure, abridged: as §1
The test system of experiment [7] is Streptococcus agalactiae. Briefly: Antibacterial activity against Streptococcus agalactiae by CLSI M100-S17 method.
In experiment [8] the test system is Streptococcus agalactiae. As to the kind of experiment: Antibacterial activity against Streptococcus agalactiae assessed as susceptible isolates by CLSI M100-S17 method. The procedure, abridged: as §1
In another experiment the test system is Moraxella catarrhalis. Briefly: Antibacterial activity against Moraxella catarrhalis by CLSI M100-S17 method.

SMILES strings stand for the structures. Values after ≈ are worked out from the molar mass of the structure shown.

Compound `CO/N=C(\C(=O)N[C@@H]1C(=O)N2C(C(=O)O)=C(CSc3nc(=O)c(O)nn3C)CS[C@H]12)c1csc(N)n1` [CEFTRIAXONE] yielded an MIC50 with Streptococcus pneumoniae [1] not above 0.06 µg/mL. Also, the MIC90 against Streptococcus pneumoniae [1] was determined as 0.12 µg/mL (≈ 0.216 µM). Further, the values for the Activity with Streptococcus pneumoniae [2], with Streptococcus pneumoniae [3] and in the experiment on Streptococcus pneumoniae [4] were 99.7%, 0.2% and 0.1%, respectively.

For the compound `C[C@H]1COc2c(N3CCN(C)CC3)c(F)cc3c(=O)c(C(=O)O)cn1c23.C[C@H]1COc2c(N3CCN(C)CC3)c(F)cc3c(=O)c(C(=O)O)cn1c23.O` [LEVOFLOXACIN], in the experiment with Streptococcus pneumoniae [1], the MIC50 stood at 0.5 µg/mL. Also, the MIC90 against Streptococcus pneumoniae [1] was 1 µg/mL. Besides, the Activity worked out at 99.4% in the experiment on Streptococcus pneumoniae [2], 0% in the experiment on Streptococcus pneumoniae [3] and 0.6% with Streptococcus pneumoniae [4].

Consider `CC1(C)S[C@@H]2[C@H](NC(=O)Cc3ccccc3)C(=O)N2[C@H]1C(=O)O` [PENICILLIN G], for which the MIC50 was 0.06 µg/mL (≈ 0.179 µM) against Streptococcus pneumoniae [1], not above 0.03 µg/mL against Streptococcus pyogenes [5], 0.06 µg/mL (≈ 0.179 µM) in the experiment on Streptococcus agalactiae [7] and more than 8 µg/mL in the experiment with Moraxella catarrhalis. Besides, the MIC90 against Streptococcus pneumoniae [1] is 0.25 µg/mL (≈ 0.748 µM); in the experiment on Streptococcus pyogenes [5] it was not above 0.03 µg/mL; against Streptococcus agalactiae [7], 0.25 µg/mL (≈ 0.748 µM); against Moraxella catarrhalis, more than 8 µg/mL. Also, the Activity stood at 79.3% with Streptococcus pneumoniae [2]; 15.7% in the experiment on Streptococcus pneumoniae [3]; 5% in the experiment with Streptococcus pneumoniae [4]; 100% in the experiment on Streptococcus pyogenes [6]; 100% in the experiment on Streptococcus agalactiae [8]. The same compound came in with an MIC with Streptococcus pyogenes [5] not above 0.03 µg/mL.
